According to PubChem BioAssay:
Calls of active or inactive are those of the source.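 Rule for the calls, unless noted: active = viability at or below 10% of carrier control in both of two separate runs; inconclusive = viability at or below 10% in only one of the two runs; inactive = the rest.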

Key:
[1] = Her2 expression decrease, cell viability multiplex – SKBR3 breast tumor cells, AlphaScreen, ATP viability, primary screen (AID 461;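 active = Her2 level under about 52% in both replicate screens, with viability over 70% of control, limit read from the data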;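 for Her2 level: lower value means less Her2 protein in the cells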;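 for viability: percent of carrier control wells set as 100% viability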); conditions: SKBR3 Her2 protein level, 18-24 h, measured here: SKBR3 viability, ATP luminescence, at 10 µM
[2] = molecular target: Receptor tyrosine-protein kinase erbB-2 (Homo sapiens) (UniProt P04626); experiment: as above; conditions: 18-24 h, at 10 µM, stronger effect = lower value
[3] = reduced viability of SK-BR-3 breast cancer cells – cell-based, 24 h, human, pilot screen (AID 572); conditions: SK-BR-3 viability, CellTiter-Glo luminescence, at 10 µM, stronger effect = lower value;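 note: compound exposure lasted between 18 and 24 h rather than exactly 24 h; 100% = carrier-treated control wells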
[4] = HUVEC growth inhibition – cell-based, human, primary screen (AID 575;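 active = viability at or below 30% in both replicate assays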;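 note: 100% = median of untreated cell wells with 0.1% DMSO on each plate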); conditions: HUVEC proliferation, CellTiter-Glo luminescence, 72 h; at 10 µM; stronger effect = lower value
Outline: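 Assay system: primary human umbilical vein endothelial cells / Buffer or medium: endothelial basal medium with 2% FBS plus growth supplements / Compound dosing: one dose, 10 µM final, 0.1% DMSO / Timing: 72 h treatment at 37 °C / Signal: CTG luminescence / Benchmarks: 32 DMSO-only cell-control wells (high), 32 MePR drug-control wells (low) per plate / Plate: collagen-coated 384-well format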

[5] = H69AR cell proliferation blockers – human, duplicate replicates, primary screen (AID 580;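 active = viability at or under a set limit in both replicates, limit being median viability minus 3 SD, cut at about 48% in these data, passing the limit was not always enough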;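 note: 100% = mean luminescence of untreated wells and 0% = no signal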); conditions: H69AR lung tumor cells viability, ATP luminescence, 72 h; at 10 µM; stronger effect = lower value
[6] = MRP1 drug-resistance reversers in H69AR cells – cell-based, doxorubicin co-treatment, pilot screen (AID 601;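 active = viability loss from added drug above about 55%, and viability with drug at most 40%, in both replicates, limit read from the data, passing the limit was not always enough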); conditions: CellTiter-Glo, 72 h, at 10 µM; for differential viability (reversal): stronger effect = higher value
[7] = yeast transport mutant growth inhibition pilot in 384-well plates, post-Golgi transport modulator project (AID 636; in the data active = inhibition above about 31%); conditions: absorbance 615 nm, about 18 h, stronger effect = higher value
[8] = growth suppression of yeast trafficking mutant, preliminary HTS, modulators of trafficking downstream of Golgi apparatus project, 1536-format plate, OD 615 nm (AID 637; in the data active = inhibition above about 30%); conditions: yeast transport mutant growth, absorbance 615 nm, 18 h; stronger effect = higher value
[9] = H69AR cells + 2 uM doxorubicin, measured here: viability with 2 uM doxorubicin, stronger effect = lower value
[10] = H69AR cells, compound alone cytotoxicity

Receptor tyrosine-protein kinase erbB-2 (Homo sapiens), sequence (P04626 whole entry, looked up): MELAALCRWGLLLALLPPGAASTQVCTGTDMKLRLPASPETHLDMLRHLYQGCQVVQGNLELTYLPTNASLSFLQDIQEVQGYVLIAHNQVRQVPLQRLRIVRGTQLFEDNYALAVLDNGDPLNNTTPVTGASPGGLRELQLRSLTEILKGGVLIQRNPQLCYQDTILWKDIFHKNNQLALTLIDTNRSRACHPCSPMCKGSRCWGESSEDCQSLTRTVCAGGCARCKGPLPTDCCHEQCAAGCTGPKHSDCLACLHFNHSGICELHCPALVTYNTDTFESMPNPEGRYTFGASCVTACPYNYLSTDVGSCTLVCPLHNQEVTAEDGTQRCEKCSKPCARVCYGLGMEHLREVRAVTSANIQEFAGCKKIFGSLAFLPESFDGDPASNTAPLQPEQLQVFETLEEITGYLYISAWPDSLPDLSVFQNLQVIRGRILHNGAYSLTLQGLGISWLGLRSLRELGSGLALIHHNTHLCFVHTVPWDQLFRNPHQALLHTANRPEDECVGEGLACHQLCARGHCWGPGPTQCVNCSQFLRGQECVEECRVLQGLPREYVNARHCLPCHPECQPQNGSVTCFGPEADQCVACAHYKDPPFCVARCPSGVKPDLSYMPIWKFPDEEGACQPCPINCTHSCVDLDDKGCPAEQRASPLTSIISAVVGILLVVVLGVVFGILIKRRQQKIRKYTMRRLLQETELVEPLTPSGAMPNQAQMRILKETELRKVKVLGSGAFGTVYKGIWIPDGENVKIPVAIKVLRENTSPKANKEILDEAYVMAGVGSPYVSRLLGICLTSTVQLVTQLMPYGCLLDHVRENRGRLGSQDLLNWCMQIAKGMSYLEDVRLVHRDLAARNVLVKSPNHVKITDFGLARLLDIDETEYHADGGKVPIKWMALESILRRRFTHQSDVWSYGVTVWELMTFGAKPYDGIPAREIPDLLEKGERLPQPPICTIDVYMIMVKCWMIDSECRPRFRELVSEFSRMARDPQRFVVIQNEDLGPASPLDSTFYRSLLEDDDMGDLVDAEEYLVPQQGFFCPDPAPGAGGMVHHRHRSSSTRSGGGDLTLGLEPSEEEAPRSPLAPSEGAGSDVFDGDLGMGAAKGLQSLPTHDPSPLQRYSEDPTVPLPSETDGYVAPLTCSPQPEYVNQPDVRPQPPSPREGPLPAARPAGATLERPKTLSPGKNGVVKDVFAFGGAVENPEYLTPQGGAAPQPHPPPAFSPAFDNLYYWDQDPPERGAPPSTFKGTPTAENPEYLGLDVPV

In the case of `Cc1ccsc1C1C2=C(CCCC2=O)Nc2ncnn21` (stereo not given), the viability [1] is reported as 86%, the Her2 level [2] is reported as 100% (inactive) and the viability [3] is reported as 86% (inactive). For the same compound, the viability [4] was 98% (inactive), the viability [5] was 92.6% (inactive) and the differential viability (reversal) ([6]; H69AR cells + 2 uM doxorubicin) was -7.12% (inactive). For the same compound, the viability [6, 9] was 99.7%, the viability [6, 10] was 92.6% and the inhibition [7] was -1.32% (inactive). For the same compound, the inhibition [8] was -1.31% (inactive).

In the case of `O=c1cc(NCc2ccccc2)nc2n1CCCS2`, the viability [1] is reported as 103%, the Her2 level [2] is reported as 98% (inactive) and the viability [3] is reported as 103% (inactive). The viability [4] was 104% (inactive), the viability [5] was 92.1% (inactive) and the differential viability (reversal) ([6]; H69AR cells + 2 uM doxorubicin) was 0.29% (inactive). For the same compound, the viability [6, 9] was 91.8%, the viability [6, 10] was 92.1% and the inhibition [7] was -3.68% (inactive). The inhibition [8] was -5.71% (inactive).

For `CC1=C(C(=O)NC2CCCC(C)C2C)C2(CCCCC2)OC1=O` (stereo not given), the viability [1] was 118%, the Her2 level [2] was 100% (inactive) and the viability [3] was 118% (inactive). The viability [4] was 97.6% (inactive), the viability [5] was 95.8% (inactive) and the differential viability (reversal) ([6]; H69AR cells + 2 uM doxorubicin) was 8.08% (inactive). For the same compound, the viability [6, 9] was 87.7%, the viability [6, 10] was 95.8% and the inhibition [7] was -0.27% (inactive). For the same compound, the inhibition [8] was 3.67% (inactive).

For `O=C1CC(N2CCC(C(=O)N3CCCCC3)CC2)C(=O)N1` (stereo not given), the viability [1] was 110%, the Her2 level [2] was 91.5% (inactive) and the viability [3] was 110% (inactive). The viability [4] was 94.4% (inactive), the viability [5] was 96.9% (inactive) and the differential viability (reversal) ([6]; H69AR cells + 2 uM doxorubicin) was 10% (inactive). For the same compound, the viability [6, 9] was 86.8%, the viability [6, 10] was 96.9% and the inhibition [7] was -2.63% (inactive). For the same compound, the inhibition [8] was 3.71% (inactive).

In the case of `COCC(=O)N(Cc1ccc(OC)cc1)Cc1nc2ccccc2c(=O)[nH]1`, the viability [1] is reported as 126%, the Her2 level [2] is reported as 108% (inactive) and the viability [3] is reported as 126% (inactive). For the same compound, the viability [4] was 83.6% (inactive), the viability [5] was 86.2% (inactive) and the differential viability (reversal) ([6]; H69AR cells + 2 uM doxorubicin) was -13.9% (inactive). The viability [6, 9] was 100%, the viability [6, 10] was 86.2% and the inhibition [7] was -5.66% (inactive). The inhibition [8] was 5% (inactive).

In the case of `CCN(CC)Cc1nc2c(c(=O)[nH]1)C1(CCCCC1)Cc1ccccc1-2`, the viability [1] is reported as 87%, the Her2 level [2] is reported as 82.5% (inactive) and the viability [3] is reported as 87% (inactive). The viability [4] was 93.6% (inactive), the viability [5] was 72.8% (inactive) and the differential viability (reversal) ([6]; H69AR cells + 2 uM doxorubicin) was -18.9% (inactive). For the same compound, the viability [6, 9] was 91.7%, the viability [6, 10] was 72.8% and the inhibition [7] was -5.07% (inactive). The inhibition [8] was 0.16% (inactive).

For `O=C(CCCCCn1c(SCc2ccncc2)nc2ccccc2c1=O)NCc1ccco1`, the viability [1] was 80.5%, the Her2 level [2] was 70.5% (inactive) and the viability [3] was 80.5% (inactive). For the same compound, the viability [4] was 96.9% (inactive), the viability [5] was 74.6% (inactive) and the differential viability (reversal) ([6]; H69AR cells + 2 uM doxorubicin) was -13% (inactive). For the same compound, the viability [6, 9] was 87.6%, the viability [6, 10] was 74.6% and the inhibition [7] was -1.18% (inactive). The inhibition [8] was -5.71% (inactive).

In the case of `CSCCC(NC(=O)c1ccco1)C(=O)OC(C)C(=O)NC(=O)NC1CCCCC1` (stereo not given), the viability [1] is reported as 88%, the Her2 level [2] is reported as 99% (inactive) and the viability [3] is reported as 88% (inactive). The viability [4] was 96.1% (inactive), the viability [5] was 111% (inactive) and the differential viability (reversal) ([6]; H69AR cells + 2 uM doxorubicin) was 16.1% (inactive). For the same compound, the viability [6, 9] was 95%, the viability [6, 10] was 111% and the inhibition [7] was -3.9% (inactive). The inhibition [8] was 8.52% (inactive).

In the case of `CCCCOc1ccccc1C(=O)NCCCC(=O)O`, the viability [1] is reported as 92.5%, the Her2 level [2] is reported as 80.5% (inactive) and the viability [3] is reported as 92.5% (inactive). For the same compound, the viability [4] was 95.4% (inactive), the viability [5] was 87.1% (inactive) and the differential viability (reversal) ([6]; H69AR cells + 2 uM doxorubicin) was 7.52% (inactive). For the same compound, the viability [6, 9] was 79.6%, the viability [6, 10] was 87.1% and the inhibition [7] was -4.08% (inactive). The inhibition [8] was -0.55% (inactive).

For `O=C(Nc1nccs1)NC(C(F)(F)F)C(F)(F)F`, the viability [1] was 104%, the Her2 level [2] was 87.5% (inactive) and the viability [3] was 104% (inactive). For the same compound, the viability [4] was 93% (inactive), the viability [5] was 95.1% (inactive) and the differential viability (reversal) ([6]; H69AR cells + 2 uM doxorubicin) was -0.09% (inactive). For the same compound, the viability [6, 9] was 95.1%, the viability [6, 10] was 95.1% and the inhibition [7] was -6.44% (inactive). For the same compound, the inhibition [8] was -0.16% (inactive).
